Assays:
[1] = folding enthalpy; higher = less favourable; fluorescence melt of hairpins on a sequencing array, two-state fit; conditions: sodium 0.088 M
Procedure, shortened: (§1)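 Melting temperature and folding enthalpy were derived from bootstrapped two-state fits. The fitted temperatures were raised by 9.35 °C to agree with UV melts, and four replicates were combined by inverse variance. The underlying data were Cy3 fluorescence images of library hairpins, with annealed Cy3 and quencher oligos, on a sequenced MiSeq flow cell in 50 mM Na-HEPES pH 8.0, 25 mM NaCl, taken in 2.5 °C steps up to 60 °C, normalised to pre-quench Cy3 and to control constructs.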

[2] = melting temperature; fluorescence melt of hairpins on a sequencing array, two-state fit, raised by 9.35 °C to match UV melts; conditions: sodium 0.088 M
Procedure, shortened: as §1

Row | Sequence | folding enthalpy [1] [kcal/mol] | Tm [2] [°C]
1 | GCGCTCGAAAGAGTACGC ((((((....)))..))) | -25.6 | 50
2 | GATCTGTGTTCAGATC ((((((....)))))) | -34.2 | 51.7
3 | GCTTGGGGAAACCCAAGC (((((((....))))))) | -43.6 | 68.3
4 | GGCCAAGCGAAAGCTGCC (((..(((....)))))) | -21.7 | 54.3
5 | GGCGTGTCGAAAGACGCC (((..(((....)))))) | -23.6 | 58.7
6 | CGGTGACGGAAACGTCCG (((..(((....)))))) | -12 | 44.3
7 | GGTGTGGGAAACCGCACC ((((.((....)).)))) | -42.9 | 60.4
8 | GCGTTGGTACGC ((((....)))) | -20.9 | 51.3
9 | GGCGTCGGAAACGACACC ((.((((....)))).)) | -30.1 | 53.9
10 | GGCAACGGAAACATTGCC (((((.(....).))))) | -31.6 | 45.1
11 | GTGCGCGGAAACGTGCGC (.((.((....)).)).) | -25.9 | 59
12 | GGTGTCCGAAAGGATACC (((.(((....))).))) | -41.5 | 59.9
13 | GGGCCTCGAAAGAGACCC (((.(((....))).))) | -43 | 56
14 | GATCGGATCCCGATC ((((((...)))))) | -38 | 56
15 | GATCGAGAGCTCGATC ((((((....)))))) | -36.5 | 51.8
16 | GCAGCGCGAAAGCTCCGC ((.(.((....)).).)) | -11.6 | 37.9
17 | CGGGCGGAAACGCCCCG ((((((....))).))) | -8.53 | 59.6
18 | GCTAAGCGAAAGCGTAGC ((((.((....)).)))) | -20.3 | 61.5
19 | GACAATGGAAACGTTGTC (((((.(....).))))) | -34.7 | 46.5
20 | GCCTTGCGAAAGCCGGGC (((..((....))..))) | -19.9 | 55.1
21 | GCGTCTTAACGC ((((....)))) | -26.4 | 57.5
22 | GGTTGCCGAAAGGCCACC (((.(((....))).))) | -26.6 | 52.6
23 | GCTCGGGGAAACCTGAGC ((((.((....)).)))) | -35.1 | 59.3

Row | Sequence | folding enthalpy [1] [kcal/mol] | Tm [2] [°C]
24 | GCCAGGGAAACCTGGC ((((((....)))))) | -37.4 | 69.2
25 | GTGATCACGAAAGTGCAC (((..(((....)))))) | -12.5 | 30.7
26 | GGAGGCGAAAGCCACTCC ((((((....)))..))) | -12.1 | 42.6
27 | GCTATGCGAAAGCAAAGC (((.(((....))).))) | -36 | 51.6
28 | GCCATTGAAAAATGGC ((((((....)))))) | -39.8 | 58.4
29 | GGCAAAGGAAACTTTACC ((.((((....)))).)) | -27.4 | 30.1
30 | GCTTGGCCGAAAGGCAGC (((..(((....)))))) | -14.4 | 46.9
31 | GCGTGACGACGC ((((....)))) | -27.2 | 56.8
32 | GCCGGGGGAAACCTCGGC ((((.((....)).)))) | -37.9 | 66.7
33 | GCGGTTCGAAAGAACGC (((.(((....)))))) | -26.8 | 61.2
34 | GACCCCGGAAACGAGGCC (.((.((....)).)).) | -15 | 27.5
35 | GCGACCGAAAGGTTACGC ((((((....)))..))) | -26.6 | 50
36 | GTATGGGGAAACTCGTAC (((.(.(....).).))) | -11.6 | 29.1
37 | GATACCGAAAGGTTCATC ((((((....)))..))) | -12.4 | 32
38 | GCATGAACGAAAGTTTGC (((..(((....)))))) | -20.5 | 33.9
39 | AACTCGAAAGAGTT (((((....))))) | -17.7 | 50.7
40 | GTATGCGGAAACGCATAC (((((((....))))))) | -33.5 | 68.2
41 | GATCAGCTGCCTGATC ((((((....)))))) | -27.5 | 50.5
42 | GCTTCGCGAAAGCAAGGC ((.(.((....)).).)) | -12.3 | 36.1
43 | GCTAGGCGAAAGCGTCGC ((.(.((....)).).)) | -14.3 | 40.3
44 | GCGGGGCGAAAGCGCTGC ((.(.((....)).).)) | -35.9 | 66.4
45 | GTAACCCCGAAAGGGTAC (((..(((....)))))) | -13.6 | 35
46 | GTGCGACGAAAGTCTCAC (((.(((....))).))) | -41.1 | 50.5

Row | Sequence | folding enthalpy [1] [kcal/mol] | Tm [2] [°C]
47 | CGCTCGGAAACGAGGCG ((((((....))).))) | -30.6 | 53.2
48 | GATCTCGATAGAGATC ((((((....)))))) | -36 | 66.8
49 | AGAAGCAGAAATGGTTCT ((((.((....)).)))) | -27.4 | 34.5
50 | GAACCCGGAAACGGGTCC (.(((((....))))).) | -11.2 | 45.4
51 | GTTTTGACGAAAGTCAAC (((..(((....)))))) | -11.5 | 34.6
52 | GTTCGCCCGAAAGGGAAC (((..(((....)))))) | -13.9 | 35.9
53 | GCACCGCGAAAGCTGTGC ((((.((....)).)))) | -32.1 | 66.2
54 | GATCAGACACTGATC ((((((...)))))) | -47.1 | 48.6
55 | GATCCAGCGGTGGATC ((((((....)))))) | -44.3 | 50.8
56 | GATCTCTAGGGAGATC ((((((....)))))) | -39.7 | 53.1
57 | GTACGTGGAAACGCGTAC (((((.(....).))))) | -32.2 | 52.7
58 | GCCGCCGAAAGGCTTGGC ((((((....)))..))) | -21 | 54.5
59 | GCGAGGCTTCGC ((((....)))) | -17.9 | 66.7
60 | GAGTTTGGAAACAGACTC ((((.((....)).)))) | -28.3 | 41.1
61 | GGTACTCGAAAGAGGACC (((.(((....))).))) | -42.7 | 61.5
62 | GGCTTCGAAAGAAAAGCC ((((((....)))..))) | -28 | 46.6
63 | GATCCCGTGGGGGATC ((((((....)))))) | -31.9 | 60
64 | GGAGCTACGAAAGTATCC (((..(((....)))))) | -5.61 | 19.7
65 | CTTGAGAAATCAAG (((((....))))) | -11.1 | 35.6
66 | AGCGTGAAAACGCT (((((....))))) | -18.5 | 65.6
67 | GAACGCGAAAGCGTGTTC ((((((....)))..))) | -10.5 | 46.6
68 | GCCGCTGGAAACAGCAGC ((.((((....)))).)) | -20.1 | 50.1
69 | CGGGACGGAAACGTCCG (((.(((....)))))) | -12.9 | 57.9

Row | Sequence | folding enthalpy [1] [kcal/mol] | Tm [2] [°C]
70 | GTCCGACGAAAGTCCGAC (((.(((....))).))) | -27.5 | 44
71 | GCACTACGAAAGTATGC (((.(((....)))))) | -25.5 | 43
72 | GATCGATCTATCGATC ((((((....)))))) | -42.5 | 56.3
73 | GCGTACGACGC ((((...)))) | -23.8 | 53.3
74 | GGTGGCGAAAGCCTTACC ((((((....)))..))) | -14 | 40.2
75 | GGGGCCTCGAAAGAGCCC (((..(((....)))))) | -23.8 | 56.8
76 | GCTGAGCGAAAGCTAGGC ((..(((....)))..)) | -20.3 | 52.7
77 | GTGGGTCCGAAAGGACAC (((..(((....)))))) | -19 | 63
78 | GCCCTTGGAAACAAGAGC ((.((((....)))).)) | -21.4 | 37.6
79 | GGAGTCACGAAAGTGTCC (((..(((....)))))) | -13.7 | 32.1
80 | GGAGTCGAAAGACAGTCC ((((((....)))..))) | -14.3 | 31.5
81 | GCACCTGCGAAAGCATGC (((..(((....)))))) | -9.15 | 33.6
82 | GAAAGGGGAAACCCTTCC (.(((((....))))).) | -19.7 | 32.1
83 | GACAAAACGAAAGTTGTC (((..(((....)))))) | -24.8 | 39.3
84 | GCATCCGAAAGGACCTGC ((((((....)))..))) | -12.9 | 30
85 | GCGTATCGAAAGATCGC (((.(((....)))))) | -34.2 | 55.6
86 | GTTGTGGGAAACCATAAC (((.(((....))).))) | -32.4 | 43.5
87 | GATTACGAAAGTAATC ((((((....)))))) | -40 | 56.4
88 | GTGGTGGGAAACCGTCAC (((..((....))..))) | -19.8 | 38.4
89 | GCCCGACGAAAGTCCGGC (((.(((....))).))) | -30.7 | 51.8
90 | GGATCGGGAAACCAATCC ((((.((....)).)))) | -29.6 | 38.2
91 | GGGCTACGAAAGTATCCC (((.(((....))).))) | -29.9 | 48.4
92 | GATCTCAAACGAGATC ((((((....)))))) | -41.4 | 50.2

Reference: the array DNA melting data of Ke et al. (doi:10.1101/2024.01.08.574731)
